Assay results from ChEMBL document CHEMBL4190262, “Tuning of β-glucosidase and α-galactosidase inhibition by generation and in situ screening of a library of pyrrolidine-triazole hybrid molecules” (Eur J Med Chem, 2017).
Active and inactive are the calls of the source. The rule behind the calls is not given here.

Legend:
[1] = target: Alpha-galactosidase (Coffea arabica, UniProt Q42656); assay: Inhibition of coffee beans alpha-galactosidase using p-nitrophenyl glycopyranoside preincubated for 5 mins followed by substrate addition measured after 20 mins by visible absorption spectroscopic method
Procedure, shortened: (§1)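 IC50 determined only for compounds giving ≥80% inhibition at 1 mM, read from plots of % inhibition versus inhibitor concentration. p-Nitrophenyl glycopyranoside substrate (10 mM solution) at the enzyme's optimal pH, with 0.01–0.5 units/mL enzyme. 5 min rt preincubation with enzyme, then 20 min at 37 °C. Borate stop (pH 9.8), absorbance at 405 nm. Duplicates averaged.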

[2] = tested on: Prunus dulcis; assay: Inhibition of almond beta-glucosidase at 1 mM using p-nitrophenyl glycopyranoside preincubated for 5 mins followed by substrate addition measured after 20 mins by visible absorption spectroscopic method relative to control
Procedure, shortened: (§2)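 Test compound at 1 mM in well. Mix: 0.01–0.5 units/mL enzyme plus 10 mM p-nitrophenyl glycopyranoside (aqueous solution), buffered to the enzyme's optimal pH. Enzyme and inhibitor preincubated 5 min at rt. Substrate then added and incubated 20 min at 37 °C. Stopped with sodium borate (pH 9.8). p-Nitrophenolate read at 405 nm. Duplicates averaged.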

[3] = target: Alpha-galactosidase (Coffea arabica) (UniProt Q42656); assay: Inhibition of coffee beans alpha-galactosidase at 50 uM using p-nitrophenyl glycopyranoside preincubated for 5 mins followed by substrate addition measured after 20 mins by visible absorption spectroscopic method relative to control
Procedure, shortened: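 Crude triazoles from in situ CuAAC (ascorbate/CuSO4, 24 h rt, water-diluted) were screened at 50 μM per well, assuming full conversion. Enzyme was coffee bean α-galactosidase at pH 6, 37 °C, with p-nitrophenyl glycoside substrate and 405 nm read-out. Blanks of CuSO4, ascorbate and each alkyne were run.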

[4] = species on record: Bos taurus; assay: Inhibition of bovine liver beta-glucosidase at 1 mM using p-nitrophenyl glycopyranoside preincubated for 5 mins followed by substrate addition measured after 20 mins by visible absorption spectroscopic method relative to control; procedure, shortened: as §2
[5] = target: T1, Lysosomal acid glucosylceramidase (Homo sapiens, UniProt P04062); assay: Inhibition of human lysosomal beta-glucocerebrosidase using 4-methylumbelliferyl-beta-D-glucopyranoside as substrate preincubated for 45 mins followed by substrate addition measured after 30 mins by fluorescence spectroscopic method
T1 sequence (P04062 whole entry): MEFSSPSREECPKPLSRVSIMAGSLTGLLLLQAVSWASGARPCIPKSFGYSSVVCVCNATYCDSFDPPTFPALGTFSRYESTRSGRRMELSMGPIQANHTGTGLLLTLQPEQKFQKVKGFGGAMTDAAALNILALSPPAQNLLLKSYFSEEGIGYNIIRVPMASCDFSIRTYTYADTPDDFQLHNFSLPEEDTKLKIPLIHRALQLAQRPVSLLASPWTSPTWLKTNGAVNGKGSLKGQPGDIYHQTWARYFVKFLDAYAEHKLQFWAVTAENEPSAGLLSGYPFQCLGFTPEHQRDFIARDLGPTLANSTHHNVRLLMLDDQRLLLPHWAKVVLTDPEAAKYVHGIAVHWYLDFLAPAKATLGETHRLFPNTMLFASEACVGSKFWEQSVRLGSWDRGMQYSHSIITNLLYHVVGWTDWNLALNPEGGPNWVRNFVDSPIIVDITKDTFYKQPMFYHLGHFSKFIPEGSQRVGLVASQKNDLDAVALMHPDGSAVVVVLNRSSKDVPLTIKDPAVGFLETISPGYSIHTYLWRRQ
Procedure, shortened: (§3)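 Enzyme in 100 mM McIlvaine buffer pH 5.2 with 0.25% sodium taurocholate and 0.1% Triton X-100, with inhibitor. Preincubated at 0 °C for 45 min, then started with 3 mM 4-methylumbelliferyl glycoside substrate solution and incubated 30 min at 37 °C. Stopped with 400 mM glycine-NaOH pH 10.6. 4-Methylumbelliferone fluorescence read at ex 362/em 450 nm.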

[6] = target: T2, Alpha-galactosidase A (Homo sapiens) (UniProt P06280); assay: Inhibition of human lysosomal alpha-galactosidase A at 1 mM using 4-methylumbelliferyl-alpha-D-galactopyranoside as substrate preincubated for 45 mins followed by substrate addition measured after 30 mins by fluorescence spectroscopic method relative to control; procedure, shortened: as §3
T2 sequence (whole entry): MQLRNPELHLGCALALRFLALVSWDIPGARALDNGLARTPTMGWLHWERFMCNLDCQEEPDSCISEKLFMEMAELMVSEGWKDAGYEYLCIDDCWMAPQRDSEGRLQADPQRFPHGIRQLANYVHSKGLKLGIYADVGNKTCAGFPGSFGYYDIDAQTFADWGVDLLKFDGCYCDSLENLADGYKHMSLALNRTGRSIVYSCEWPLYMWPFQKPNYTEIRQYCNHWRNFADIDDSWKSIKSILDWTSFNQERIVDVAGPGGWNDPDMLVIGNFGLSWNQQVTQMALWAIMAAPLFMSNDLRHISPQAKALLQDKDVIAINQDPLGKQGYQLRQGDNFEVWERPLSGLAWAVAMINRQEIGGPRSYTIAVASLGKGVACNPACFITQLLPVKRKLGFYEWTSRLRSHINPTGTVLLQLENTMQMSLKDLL

[7] = target: T3, Beta-galactosidase (Bos taurus, UniProt Q58D55); assay: Inhibition of bovine liver beta-galactosidase using p-nitrophenyl glycopyranoside preincubated for 5 mins followed by substrate addition measured after 20 mins by visible absorption spectroscopic method; procedure, shortened: as §1
T3 sequence (Q58D55 whole entry): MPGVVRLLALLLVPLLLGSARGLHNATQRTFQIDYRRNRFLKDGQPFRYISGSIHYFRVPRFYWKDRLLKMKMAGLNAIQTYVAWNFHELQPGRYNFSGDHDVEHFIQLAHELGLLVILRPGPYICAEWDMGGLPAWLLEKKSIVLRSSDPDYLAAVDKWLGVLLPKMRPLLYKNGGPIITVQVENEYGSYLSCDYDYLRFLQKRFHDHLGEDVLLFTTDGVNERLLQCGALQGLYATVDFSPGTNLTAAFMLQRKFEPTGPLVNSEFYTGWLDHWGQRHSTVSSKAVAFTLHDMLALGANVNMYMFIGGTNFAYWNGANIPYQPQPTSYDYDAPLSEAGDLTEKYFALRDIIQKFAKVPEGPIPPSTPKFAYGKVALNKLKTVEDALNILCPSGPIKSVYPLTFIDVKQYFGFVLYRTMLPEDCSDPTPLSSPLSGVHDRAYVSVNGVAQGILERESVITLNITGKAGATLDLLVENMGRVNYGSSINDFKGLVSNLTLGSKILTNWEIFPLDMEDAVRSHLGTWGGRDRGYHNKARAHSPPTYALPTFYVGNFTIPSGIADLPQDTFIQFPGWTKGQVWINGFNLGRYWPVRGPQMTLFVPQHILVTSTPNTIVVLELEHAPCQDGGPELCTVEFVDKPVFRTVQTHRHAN

[8] = Selectivity ratio of IC50 for human lysosomal alpha-galactosidase A to IC50 for coffee beans alpha-galactosidase
[9] = target: Beta-galactosidase (Escherichia coli) (UniProt Q8VNN2); assay: Inhibition of Escherichia coli beta-galactosidase at 1 mM using p-nitrophenyl glycopyranoside preincubated for 5 mins followed by substrate addition measured after 20 mins by visible absorption spectroscopic method relative to control; procedure, shortened: as §2
[10] = species on record: Bos taurus; assay: Inhibition of bovine kidney alpha-L-fucosidase at 1 mM using p-nitrophenyl glycopyranoside preincubated for 5 mins followed by substrate addition measured after 20 mins by visible absorption spectroscopic method relative to control; procedure, shortened: as §2
[11] = target: Alpha-galactosidase (Coffea arabica) (UniProt Q42656); assay: Inhibition of coffee beans alpha-galactosidase at 1 mM using p-nitrophenyl glycopyranoside preincubated for 5 mins followed by substrate addition measured after 20 mins by visible absorption spectroscopic method relative to control; procedure, shortened: as §2
[12] = target: T4, Beta-galactosidase (Aspergillus oryzae) (UniProt B7VU80); assay: Inhibition of Aspergillus oryzae beta-galactosidase at 1 mM using p-nitrophenyl glycopyranoside preincubated for 5 mins followed by substrate addition measured after 20 mins by visible absorption spectroscopic method relative to control; procedure, shortened: as §2
T4 sequence (whole entry): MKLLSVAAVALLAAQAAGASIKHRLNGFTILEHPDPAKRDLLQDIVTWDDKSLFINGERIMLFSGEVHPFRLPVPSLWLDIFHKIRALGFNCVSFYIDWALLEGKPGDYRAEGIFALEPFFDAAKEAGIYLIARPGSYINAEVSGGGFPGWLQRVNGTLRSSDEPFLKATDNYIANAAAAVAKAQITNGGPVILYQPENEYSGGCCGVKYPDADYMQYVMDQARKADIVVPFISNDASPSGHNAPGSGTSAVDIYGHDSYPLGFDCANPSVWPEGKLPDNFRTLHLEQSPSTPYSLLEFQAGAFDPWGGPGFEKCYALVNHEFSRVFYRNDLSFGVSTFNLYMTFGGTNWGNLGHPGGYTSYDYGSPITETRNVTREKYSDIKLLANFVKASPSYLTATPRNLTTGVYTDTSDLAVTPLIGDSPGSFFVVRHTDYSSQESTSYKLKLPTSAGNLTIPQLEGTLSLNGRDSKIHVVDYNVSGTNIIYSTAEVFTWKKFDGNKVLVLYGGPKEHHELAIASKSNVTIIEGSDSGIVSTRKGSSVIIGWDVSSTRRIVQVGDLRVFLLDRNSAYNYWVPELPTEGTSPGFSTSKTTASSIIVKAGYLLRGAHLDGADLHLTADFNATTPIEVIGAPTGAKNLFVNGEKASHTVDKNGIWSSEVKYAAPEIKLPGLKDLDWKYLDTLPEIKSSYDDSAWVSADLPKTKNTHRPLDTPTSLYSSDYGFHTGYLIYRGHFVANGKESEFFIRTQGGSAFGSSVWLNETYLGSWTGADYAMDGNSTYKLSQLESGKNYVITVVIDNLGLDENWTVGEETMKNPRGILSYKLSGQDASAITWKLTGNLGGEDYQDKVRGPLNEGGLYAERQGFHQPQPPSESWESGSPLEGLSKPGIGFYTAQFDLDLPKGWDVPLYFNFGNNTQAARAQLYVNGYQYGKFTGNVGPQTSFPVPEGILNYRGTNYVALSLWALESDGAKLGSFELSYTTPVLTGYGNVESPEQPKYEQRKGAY

[13] = tested on: Saccharomyces cerevisiae; assay: Inhibition of yeast alpha glucosidase at 1 mM using p-nitrophenyl glycopyranoside preincubated for 5 mins followed by substrate addition measured after 20 mins by visible absorption spectroscopic method relative to control; procedure, shortened: as §2
[14] = tested on: Oryza sativa; assay: Inhibition of rice alpha-glucosidase at 1 mM using p-nitrophenyl glycopyranoside preincubated for 5 mins followed by substrate addition measured after 20 mins by visible absorption spectroscopic method relative to control; procedure, shortened: as §2
[15] = tested on: Aspergillus niger; assay: Inhibition of Aspergillus niger amyloglucosidase at 1 mM using p-nitrophenyl glycopyranoside preincubated for 5 mins followed by substrate addition measured after 20 mins by visible absorption spectroscopic method relative to control; procedure, shortened: as §2
[16] = Inhibition of almond beta-glucosidase using p-nitrophenyl glycopyranoside preincubated for 5 mins followed by substrate addition measured after 20 mins by visible absorption spectroscopic method; set-up: species or system Prunus dulcis; procedure, shortened: as §1
[17] = target: T5, Alpha-mannosidase (Canavalia ensiformis) (UniProt C0HJB3); assay: Inhibition of jack bean alpha-mannosidase at 1 mM using p-nitrophenyl glycopyranoside preincubated for 5 mins followed by substrate addition measured after 20 mins by visible absorption spectroscopic method relative to control; procedure, shortened: as §2
T5 sequence (whole entry): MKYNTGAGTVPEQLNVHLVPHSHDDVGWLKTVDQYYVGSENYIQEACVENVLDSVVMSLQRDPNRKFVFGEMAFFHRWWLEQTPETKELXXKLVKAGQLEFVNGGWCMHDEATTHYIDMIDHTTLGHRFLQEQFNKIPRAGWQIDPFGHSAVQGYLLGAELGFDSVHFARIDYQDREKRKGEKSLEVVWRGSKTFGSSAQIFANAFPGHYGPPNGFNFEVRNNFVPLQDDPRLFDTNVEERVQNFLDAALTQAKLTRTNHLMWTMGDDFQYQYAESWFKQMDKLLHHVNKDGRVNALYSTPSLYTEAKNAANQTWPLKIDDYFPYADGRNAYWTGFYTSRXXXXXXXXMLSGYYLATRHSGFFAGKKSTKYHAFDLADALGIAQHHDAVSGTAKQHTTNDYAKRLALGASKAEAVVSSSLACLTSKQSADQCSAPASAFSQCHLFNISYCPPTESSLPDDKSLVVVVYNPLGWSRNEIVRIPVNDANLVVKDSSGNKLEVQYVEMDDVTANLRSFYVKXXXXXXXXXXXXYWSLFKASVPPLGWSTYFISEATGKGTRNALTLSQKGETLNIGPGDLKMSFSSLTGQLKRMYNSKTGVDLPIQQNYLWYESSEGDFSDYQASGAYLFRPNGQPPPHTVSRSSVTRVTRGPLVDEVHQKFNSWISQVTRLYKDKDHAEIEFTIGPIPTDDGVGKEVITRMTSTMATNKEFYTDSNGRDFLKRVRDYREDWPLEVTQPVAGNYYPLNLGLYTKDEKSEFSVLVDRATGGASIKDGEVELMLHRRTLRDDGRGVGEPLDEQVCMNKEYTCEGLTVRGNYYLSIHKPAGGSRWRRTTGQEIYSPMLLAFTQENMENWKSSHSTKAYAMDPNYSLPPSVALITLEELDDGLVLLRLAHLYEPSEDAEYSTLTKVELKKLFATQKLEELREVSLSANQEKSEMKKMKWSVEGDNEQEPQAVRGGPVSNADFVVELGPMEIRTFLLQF

[18] = tested on: Cornu aspersum; assay: Inhibition of snail beta-mannosidase at 1 mM using p-nitrophenyl glycopyranoside preincubated for 5 mins followed by substrate addition measured after 20 mins by visible absorption spectroscopic method relative to control; procedure, shortened: as §2
[19] = tested on: Canavalia ensiformis; assay: Inhibition of jack bean beta-N-acetylglucosaminidase at 1 mM using p-nitrophenyl glycopyranoside preincubated for 5 mins followed by substrate addition measured after 20 mins by visible absorption spectroscopic method relative to control; procedure, shortened: as §2

Chain of Alpha-galactosidase (Q42656 whole entry): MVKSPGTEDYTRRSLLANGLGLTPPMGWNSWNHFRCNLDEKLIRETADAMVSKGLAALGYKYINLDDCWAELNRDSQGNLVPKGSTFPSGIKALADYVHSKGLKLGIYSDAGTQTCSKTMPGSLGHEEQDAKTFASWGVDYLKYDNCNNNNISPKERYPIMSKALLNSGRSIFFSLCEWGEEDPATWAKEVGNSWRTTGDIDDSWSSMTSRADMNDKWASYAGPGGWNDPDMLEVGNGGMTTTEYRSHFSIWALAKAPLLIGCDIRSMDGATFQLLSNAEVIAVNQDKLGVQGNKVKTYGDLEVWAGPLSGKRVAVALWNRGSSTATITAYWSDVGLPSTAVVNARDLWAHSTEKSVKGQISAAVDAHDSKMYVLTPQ
Chain of Alpha-galactosidase (Coffea arabica) (Q42656 16-378 limits assumed): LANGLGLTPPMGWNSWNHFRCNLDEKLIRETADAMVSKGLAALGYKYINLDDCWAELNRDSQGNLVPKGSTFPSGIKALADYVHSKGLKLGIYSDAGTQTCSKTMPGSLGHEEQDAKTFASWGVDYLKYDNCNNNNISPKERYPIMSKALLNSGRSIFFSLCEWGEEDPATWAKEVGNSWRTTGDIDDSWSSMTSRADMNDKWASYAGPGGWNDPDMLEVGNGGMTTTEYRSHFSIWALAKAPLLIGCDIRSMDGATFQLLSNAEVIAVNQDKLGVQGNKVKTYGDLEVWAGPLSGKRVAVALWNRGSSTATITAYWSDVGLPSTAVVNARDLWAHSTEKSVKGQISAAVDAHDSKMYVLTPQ
Chain of Beta-galactosidase (Escherichia coli) (Q8VNN2 whole entry, looked up): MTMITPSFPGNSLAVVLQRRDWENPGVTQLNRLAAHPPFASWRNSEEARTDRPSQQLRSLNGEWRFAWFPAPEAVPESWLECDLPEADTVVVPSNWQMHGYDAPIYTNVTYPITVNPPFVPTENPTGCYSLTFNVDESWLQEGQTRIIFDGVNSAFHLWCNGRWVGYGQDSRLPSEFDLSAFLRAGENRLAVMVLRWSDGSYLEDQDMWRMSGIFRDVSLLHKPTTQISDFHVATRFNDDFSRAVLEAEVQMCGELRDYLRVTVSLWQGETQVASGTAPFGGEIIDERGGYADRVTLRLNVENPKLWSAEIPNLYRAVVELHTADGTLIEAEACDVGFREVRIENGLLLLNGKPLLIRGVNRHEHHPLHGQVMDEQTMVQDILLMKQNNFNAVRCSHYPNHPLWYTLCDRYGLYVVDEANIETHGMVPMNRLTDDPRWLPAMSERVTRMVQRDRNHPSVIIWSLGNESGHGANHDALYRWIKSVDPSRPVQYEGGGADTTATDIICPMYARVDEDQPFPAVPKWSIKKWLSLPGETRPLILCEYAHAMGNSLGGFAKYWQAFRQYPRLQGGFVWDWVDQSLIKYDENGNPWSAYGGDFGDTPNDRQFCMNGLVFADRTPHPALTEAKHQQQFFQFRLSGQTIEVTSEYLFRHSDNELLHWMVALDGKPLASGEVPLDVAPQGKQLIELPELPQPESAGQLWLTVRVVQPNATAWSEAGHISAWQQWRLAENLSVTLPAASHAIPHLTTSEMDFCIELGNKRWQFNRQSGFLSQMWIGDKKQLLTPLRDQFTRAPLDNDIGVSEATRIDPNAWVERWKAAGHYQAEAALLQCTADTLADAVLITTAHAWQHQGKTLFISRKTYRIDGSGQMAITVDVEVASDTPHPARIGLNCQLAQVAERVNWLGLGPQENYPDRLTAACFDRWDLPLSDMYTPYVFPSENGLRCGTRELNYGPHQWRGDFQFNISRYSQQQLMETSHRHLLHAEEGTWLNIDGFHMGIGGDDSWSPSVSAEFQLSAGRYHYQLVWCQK

SMILES | IC50 [1] [µM] | inhibition [2] [%] | inhibition [3] [%] | inhibition [4] [%] | IC50 [5] [µM] | inhibition [6] [%] | IC50 [7] [µM] | Ratio IC50 [8] | inhibition [9] [%] | inhibition [10] [%] | inhibition [11] [%] | inhibition [12] [%] | inhibition [13] | inhibition [14] | inhibition [15] | IC50 [16] [µM] | inhibition [17] | inhibition [18] | inhibition [19]
COc1ccc2cc(-c3cn(C[C@H]4NC[C@@H](O)[C@H]4O)nn3)ccc2c1 | 17 | < 50 | 64 | < 50 | 19 | < 50 | 42 | 10 | – | – | – | – | – | – | – | – | – | – | –
O[C@@H]1[C@H](O)CN[C@@H]1CCn1cc(-c2ccccc2)nn1 | 107 | 96 | – | – | – | – | – | – | 60 | 49 | 89 | 78 | inactive | inactive | inactive | 11 | inactive | inactive | inactive
